# According to paper PMC4894453 (Scientific Reports, 2014):
# Entries after “also recorded” stand apart in the source; their conditions may differ.
# What was measured:
# [1] = tested on: Enterococcus faecalis ATCC 33186; test: MIC, microbroth dilution, Enterococcus faecalis; type: cell-based; conditions: Enterococcus faecalis, ATCC33186, read-out: MIC against Gram-positive bacteria, EF, Enterococcus faecalis ATCC 33186; Mueller-Hinton broth, 18–20 h
# [2] = tested on: Streptococcus pyogenes ATCC 700294; test: MIC, microbroth dilution, Streptococcus pyogenes; type: cell-based; conditions: Streptococcus pyogenes, ATCC700294, read-out: MIC against Gram-positive bacteria, SP
# [3] = tested on: Streptococcus pneumoniae R6; test: MIC, microbroth dilution, Streptococcus pneumoniae; type: cell-based; conditions: Streptococcus pneumoniae, R6, read-out: MIC against Gram-positive bacteria, SPn
# Summary of the method: (§1)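 CLSI microbroth dilution in Mueller-Hinton broth. Test compound at final 200–0.1 μg/ml, diluted from 10 mg/ml DMSO stocks. Plates incubated 18–20 h. MIC is the lowest concentration preventing visible growth.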
# [4] = tested on: Bacillus anthracis sterne; test: microbe, parasite or virus in culture; type: cell-based; conditions: Bacillus anthracis, read-out: MIC against Gram-positive bacteria, BA
# [5] = tested on: Bacillus subtilis ATCC 23857; test: MIC, microbroth dilution, Bacillus subtilis; type: cell-based; conditions: Bacillus subtilis, ATCC23857, read-out: MIC against Gram-positive bacteria, BS
# Summary of the method: as §1
# [6] = tested on: Clostridium difficile BAA 1803; test: MIC, microbroth dilution, anaerobic, Clostridium difficile; type: cell-based; conditions: for MIC: Clostridioides difficile, BAA1803, 24 h, read-out: MIC against Gram-positive bacteria, CD, Clostridium difficile BAA 1803, Brain-heart infusion broth, 24 h, anaerobic
# [7] = tested on: methicillin-resistant Staphylococcus aureus N315; test: MIC, microbroth dilution, MRSA; type: cell-based; conditions: Staphylococcus aureus, MRSA, read-out: MIC against Gram-positive bacteria, MRSA
# Summary of the method: as §1
# [8] = tested on: Vero cells (kidney epithelial cells; ATCC CCL-81); test: Cytotoxicity, CellTiter-Glo viability; type: cell-based; conditions: Cytotox IC50/MIC against methicillin-susceptible S. aureus Newman
# Summary of the method: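 Vero kidney epithelial cells exposed 72 h to test compound (final 200–0.1 μg/ml in DMEM; diluted from 10 mg/ml DMSO stocks). Viability read by CellTiter-Glo luminescence. IC50 is the concentration giving 50% viability loss, from curve fitting. Selectivity index is the cytotoxic IC50 divided by the MIC against S. aureus Newman.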
# [9] = tested on: methicillin-susceptible Staphylococcus aureus Newman; test: MIC, microbroth dilution, MSSA; type: cell-based; conditions: for fold improvement in activity over reutericyclin: S. aureus, strain not given
# Summary of the method: as §1
# [10] = tested on: panel of clinical relevant Gram-positive pathogens; test: MIC, statements over the Gram-positive panel; type: cell-based
# S. aureus Newman [11] = test: Membrane potential by flow cytometry with DiOC2; type: cell-based, Staphylococcus aureus; conditions: 10 μM, 30 min, DiOC2(3)
# Summary of the method: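 Exponential-phase S. aureus Newman (OD600 ≈ 0.3, Mueller-Hinton II broth) treated with test compound at 100, 10 or 1 μM for 30 min at 37°C. Cells stained 5 min with 30 μM DiOC2(3) and run on flow cytometry (10,000 events, 488 nm excitation, green and red emission). Red/green fluorescence ratio histograms compared. CCCP was the positive control; at least two independent samples.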
# S. aureus Newman [12] = test: Membrane permeability by flow cytometry with propidium iodide; type: cell-based, Staphylococcus aureus; conditions: 10 μM, 30 min, concentrations causing dissipation of the membrane potential
# Summary of the method: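 S. aureus Newman grown in Mueller-Hinton II broth to OD600 ≈ 0.3 and exposed to test compound at 10 μM for 30 min. Propidium iodide (10 μM) added for 10 min in the dark. Flow cytometry: 10,000 events, 488 nm excitation, red fluorescence; event histograms compared. Thioridazine at 100 μg/mL served as positive control.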
Compound,MIC [1] [µg/mL],MIC [2] [µg/mL],MIC [3] [µg/mL],MIC [4] [µg/mL],MIC [5] [µg/mL],MIC [6] [µg/mL],MIC [7] [µg/mL],Selectivity index [8],"MIC against Gram-positive bacteria, MSSA ([9]; S. aureus Newman, 18–20 h) [µg/mL]",fold improvement in activity over reutericyclin [9] [fold],fold improvement in activity over reutericyclin ([6]; C. difficile) [fold],MIC ([10]; read-out: MIC over the Gram-positive panel) [µg/mL],dissipation of the membrane potential (S. aureus Newman [11]),physical integrity of the S. aureus membrane (propidium iodide uptake) (S. aureus Newman [12]),fold less active than reutericyclin ([10]; Gram-positive panel (most bacteria)) [fold]
"CCCCCCC/C=C/C(=O)N1C(=O)/C(=C(\O)c2ccc(O)cc2)C(=O)C1CC(C)C (centres unmarked) [Compound 12, (Z)-1-((E)-dec-2-enoyl)-3-(hydroxy(4-hydroxyphenyl)methylene)-5-isobutylpyrrolidine-2,4-dione]",12.5,50,50,0.78,3.13,2,6.25,9,,,,,,,
"CCCCCCC/C=C/C(=O)N1C(=O)/C(=C(/C)O)C(=O)C1Cc1ccc(OC(C)(C)C)cc1 (centres unmarked) [Compound 20, (Z)-5-(4-(tert-butoxy)benzyl)-1-((E)-dec-2-enoyl)-3-(1-hydroxyethylidene)pyrrolidine-2,4-dione]",0.78,12.5,6.25,200,1.56,0.25,< 0.1,>115,<0.1,> 4,,,,,
"CCCCCCC/C=C/C(=O)N1C(=O)/C(=C(\O)CCCC)C(=O)C1CC(C)C (centres unmarked) [Compound 6, (Z)-1-((E)-dec-2-enoyl)-3-(1-hydroxypentylidene)-5-isobutylpyrrolidine-2,4-dione]",0.2,3.13,3.13,0.39,0.39,< 0.03,< 0.1,>58,,> 4,> 3,< 1,slightly lower than reutericyclin; also recorded: did not rapidly dissipate the membrane potential,did not disrupt the physical integrity,
"CCCCCCC/C=C/C(=O)N1C(=O)/C(=C(\O)C2CCNCC2)C(=O)C1CC(C)C (centres unmarked) [Compound 9, (Z)-1-((E)-dec-2-enoyl)-3-(hydroxy(piperidin-4-yl)methylene)-5-isobutylpyrrolidine-2,4-dione]",50,100,50,12.5,12.5,8,50,2,,,,,reduced their ability to dissipate the membrane potential,,
"CCCCC(=O)N1C(=O)/C(=C(/C)O)C(=O)C1CC(C)C (centres unmarked) [Compound 3, (Z)-3-(1-hydroxyethylidene)-5-isobutyl-1-pentanoylpyrrolidine-2,4-dione]",50,12.5,6.25,> 200,100,16,12.5,1,,,,,,,≥ 32
"CCCCCCC/C=C/C(=O)N1C(=O)/C(=C(\O)c2ccncc2)C(=O)C1CC(C)C (centres unmarked) [Compound 8, (Z)-1-((E)-dec-2-enoyl)-3-(hydroxy(pyridin-4-yl)methylene)-5-isobutylpyrrolidine-2,4-dione]",50,100,25,50,100,0.5,12.5,5,,,,,,,
"CCCCCCC/C=C/C(=O)N1C(=O)/C(=C(/C)O)C(=O)C1CCC(=O)O (centres unmarked) [Compound 16, 3-((Z)-1-((E)-dec-2-enoyl)-4-(1-hydroxyethylidene)-3,5-dioxopyrrolidin-2-yl)propanoic acid]",25,50,25,> 200,50,> 64,> 200,1,,,,,,,
